Counter-ions that a name gives are not always drawn. Like-named read-outs stand apart in the source and are kept apart here.
Assays:
[1] = test system: antibiotic-resistant strain (A–E) of P. aeruginosa; experiment: MIC against antibiotic-resistant strains; type: cell-based, Pseudomonas aeruginosa; settings: for MIC: Pseudomonas aeruginosa; for Resistance/sensitivity class, strain A / MIC, P. aeruginosa strain A: antibiotic-resistant strain A; for Resistance/sensitivity class, strain B / MIC, P. aeruginosa strain B: antibiotic-resistant strain B; for Resistance/sensitivity class, strain C / MIC, P. aeruginosa strain C: antibiotic-resistant strain C; for Resistance/sensitivity class, strain D / MIC, P. aeruginosa strain D: antibiotic-resistant strain D; for Resistance/sensitivity class, strain E / MIC, P. aeruginosa strain E: antibiotic-resistant strain E
[2] = test system: C57BL/6 db/db mice, punch biopsy wounds; experiment: Diabetic mouse wound-healing model; type: in vivo; settings: topical 100 μg/ml
[3] = test system: db/db mice wounds with methicillin-resistant S. aureus; experiment: Diabetic mouse infectious; type: in vivo
Summary of the method: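 Male C57BL/6 db/db mice, n = 6–8 per group, backs depilated 3 days before surgery. Under anaesthesia, 15 mm dorsal punch biopsy wounds received 100 μl MRSA (1 × 10^4 cfu/ml) topically, with or without peptide (100 μg/ml) or saline, under semi-permeable polyurethane dressing. Dosing and photographic wound-area measurement on days 0, 2, 4, 7, 9, 11, 14, 16. Means ± S.E.M.; ANOVA with Fisher's PLSD.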

[4] = test system: NIBS minipigs, full-thickness excisional wounds; experiment: Porcine wound-healing model; type: in vivo, pig; settings: anti-vWF staining; in comparison to control group; N = 6
Summary of the method: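 Three male NIBS minipigs (32.0–33.5 kg) premedicated with ketamine 500 mg/body under isoflurane 2–4%. Four 25 mm, 10 mm-deep full-thickness excisional wounds per side abdomen, 30 mm apart. Peptide 100 μg/ml or saline (200 μl/site) applied on days 0, 2, 4, 6, 8, 10 under polyurethane dressing. Day-12 frozen sections were acetone-fixed (−20°C, 15 min), and capillary EC immunostained with anti-vWF (1:200).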

[5] = read-out: MIC, P. aeruginosa strain A
[6] = read-out: MIC, P. aeruginosa strain B
[7] = read-out: MIC, P. aeruginosa strain C
[8] = read-out: MIC, P. aeruginosa strain D
[9] = read-out: MIC, P. aeruginosa strain E

## C[C@H]1[C@H](NC(=O)/C(=N\OC(C)(C)C(=O)O)c2csc(N)n2)C(=O)N1S(=O)(=O)O [AZT, aztreonam]
[1]; [5]
  MIC: < 8 µg/mL
[1]; [6]
  MIC: > 16 µg/mL
[1]; [7]
  MIC: < 8 µg/mL
[1]; [8]
  MIC: < 8 µg/mL
[1]; [9]
  MIC: > 16 µg/mL
[1]
  Resistance/sensitivity class, strain A: S
  Resistance/sensitivity class, strain B: R
  Resistance/sensitivity class, strain C: S
  Resistance/sensitivity class, strain D: S
  Resistance/sensitivity class, strain E: R

## CC(C)(O/N=C(\C(=O)N[C@@H]1C(=O)N2C(C(=O)[O-])=C(C[n+]3ccccc3)CS[C@H]12)c1csc(N)n1)C(=O)O [CAZ, ceftazidime hydrate]
[1]; [5]
  MIC: < 8 µg/mL
[1]; [6]
  MIC: < 8 µg/mL
[1]; [7]
  MIC: < 8 µg/mL
[1]; [8]
  MIC: < 8 µg/mL
[1]; [9]
  MIC: > 32 µg/mL
[1]
  Resistance/sensitivity class, strain A: S
  Resistance/sensitivity class, strain B: S
  Resistance/sensitivity class, strain C: S
  Resistance/sensitivity class, strain D: S
  Resistance/sensitivity class, strain E: R

## CO/N=C(\C(=O)N[C@@H]1C(=O)N2C(C(=O)O)=C(C[N+]3(C)CCCC3)CS[C@H]12)c1csc(N)n1.Cl.O.[Cl-] [CFPM, cefepime hidrochloride hydrate]
[1]
  MIC, P. aeruginosa strain A: < 8 µg/mL
  MIC, P. aeruginosa strain B: < 8 µg/mL
  MIC, P. aeruginosa strain C: < 8 µg/mL
  MIC, P. aeruginosa strain D: < 8 µg/mL
  MIC, P. aeruginosa strain E: > 16 µg/mL

## O=C(O)c1cn(C2CC2)c2cc(N3CCNCC3)c(F)cc2c1=O [CPFX, Ciprofloxacin hydrochloride]
[1]; [5]
  MIC: < 1 µg/mL
[1]; [6]
  MIC: < 1 µg/mL
[1]; [7]
  MIC: < 1 µg/mL
[1]; [8]
  MIC: < 1 µg/mL
[1]; [9]
  MIC: > 2 µg/mL

## CCN1CCN(C(=O)N[C@@H](C(=O)N[C@@H]2C(=O)N3C(C(=O)O)=C(CSc4nnnn4C)CS[C@H]23)c2ccc(O)cc2)C(=O)C1=O [CPZ, cefoperazone sodium]
[1]; [5]
  MIC: < 16 µg/mL
[1]; [6]
  MIC: 32 µg/mL
[1]; [7]
  MIC: < 16 µg/mL
[1]; [8]
  MIC: < 16 µg/mL
[1]; [9]
  MIC: > 32 µg/mL
[1]
  Resistance/sensitivity class, strain A: S
  Resistance/sensitivity class, strain C: S
  Resistance/sensitivity class, strain D: S
  Resistance/sensitivity class, strain E: R

## C[C@@H]1O[C@@H]1P(=O)(O)O [FOM, fosfomycin sodium]
[1]; [5]
  MIC: > 16 µg/mL
[1]; [6]
  MIC: > 16 µg/mL
[1]; [7]
  MIC: > 16 µg/mL
[1]; [8]
  MIC: > 16 µg/mL
[1]; [9]
  MIC: > 16 µg/mL
[1]
  Resistance/sensitivity class, strain A: R
  Resistance/sensitivity class, strain B: R
  Resistance/sensitivity class, strain C: R
  Resistance/sensitivity class, strain D: R
  Resistance/sensitivity class, strain E: R

## C[C@H]1COc2c(N3CCN(C)CC3)c(F)cc3c(=O)c(C(=O)O)cn1c23 [LVFX, levofloxacin hydrate]
[1]; [5]
  MIC: < 2 µg/mL
[1]; [6]
  MIC: < 2 µg/mL
[1]; [7]
  MIC: < 2 µg/mL
[1]; [8]
  MIC: 4 µg/mL
[1]; [9]
  MIC: > 4 µg/mL
[1]
  Resistance/sensitivity class, strain A: S
  Resistance/sensitivity class, strain B: S
  Resistance/sensitivity class, strain C: S
  Resistance/sensitivity class, strain D: S
  Resistance/sensitivity class, strain E: R

## NC[C@H]1O[C@H](O[C@H]2[C@H](O)[C@@H](O[C@H]3O[C@H](CO)[C@@H](O)[C@H](N)[C@H]3O)[C@H](N)C[C@@H]2N)[C@H](N)C[C@@H]1O [TOB, tobramycin]
[1]; [5]
  MIC: > 8 µg/mL
[1]; [6]
  MIC: < 4 µg/mL
[1]; [7]
  MIC: > 8 µg/mL
[1]; [8]
  MIC: < 4 µg/mL
[1]; [9]
  MIC: < 4 µg/mL
[1]
  Resistance/sensitivity class, strain A: R
  Resistance/sensitivity class, strain B: S
  Resistance/sensitivity class, strain C: R
  Resistance/sensitivity class, strain D: S
  Resistance/sensitivity class, strain E: S

## Gentamicin sulfate [GM]
[1]
  MIC, P. aeruginosa strain A: > 8 µg/mL
  Resistance/sensitivity class, strain A: R
  MIC, P. aeruginosa strain B: < 4 µg/mL
  Resistance/sensitivity class, strain B: S
  MIC, P. aeruginosa strain C: > 8 µg/mL
  Resistance/sensitivity class, strain C: R
  MIC, P. aeruginosa strain D: < 4 µg/mL
  Resistance/sensitivity class, strain D: S
  MIC, P. aeruginosa strain E: 8 µg/mL

## LL37: well-known antimicrobial peptide with angiogenic effects
[2]; 3 days after operation, compared with control group
  Blood flow around the wound (LDI), diabetic mouse: significantly increased the blood flow
[2]; db/db mice
  Spontaneous S. aureus infection of wounds during experiment: none of the mice
[2]; db/db mice, day 14, versus control
  Wound size, diabetic mouse: significantly decreased wound size
[3]; MRSA 1 x 10^4 cfu/ml, co-treatment 100 μg/ml
  Yellow pus on MRSA-infected wounds: attenuated the increase of yellow pus
[3]; MRSA, 100 μg/ml, days 11, 14 and 16 after treatment
  Infectious wound size: significantly decreased wound size
[4]
  Microcapillary density, porcine wound: significantly increased

— article PMC3823230 (Journal of Cellular and Molecular Medicine, 2012)
